Source: PubChem BioAssay
Dynein transport – dynein cargo transport inhibition; 3617.4 mouse cells, GR-EGFP nuclear translocation imaging; test concentration mostly 20 µM; stimulated with dexamethasone, 1 µM; stronger effect = lower value; z-score, hits read low; actives 0.47% (n = 220,000); AID 1381;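 active means plate z-score of nuclear minus cytoplasmic receptor signal below a set negative limit, without overly bright fluorescence or cell loss, cut at about -3.5 in these data, passing the limit was not always enough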;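 further: z-score of nuclear minus cytoplasmic ring GR-EGFP intensity difference per well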
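Buffer or medium – tet-free medium with charcoal-stripped serum · Signal – automated 10x imaging of fixed Hoechst-stained cells · Also added – dexamethasone agonist, 1.0 µM final, for 30 min · Incubation – induction 48 h, compound 1 h, agonist 30 min · Read-out – GR-EGFP nuclear translocation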
b-catenin transl – alters nuclear translocation of beta-catenin in HeLa cells; immunofluorescence imaging; nuclear translocation activity, % at 5 µM; actives 0.3% (n = 190,000); AID 1665;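 active means nuclear translocation activity above 50% at 5 µM, with a well cell count of 50 or more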;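 further: per-cell ratio of nuclear to cytoplasmic median beta-catenin stain intensity; plate controls were DMSO negative control for no effect and GSK-3 inhibitor IX positive control for full effect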
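System: Human HeLa cells, endogenous beta-catenin | Compound dosing: 5 µM primary, 0.02–20 µM confirmation | Timing: 24 h compound exposure at 37°C, 5% CO2 | Measured by: Fluorescence imaging of beta-catenin antibody stain plus DAPI | Read-out basis: % activation of per-cell nuclear versus cytoplasmic median beta-catenin signal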
MT stabilize HCS – microtubule stabilizers in HeLa cells. % tubulin-high responders, % at 10 µM. HeLa tubulin immunostaining HCS, 24 h; share of cells brighter than vehicle mean+2SD. AID 2205. actives 0.83% (n = 200,000);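 active means plate Z-score above 3 for both tubulin-high and condensed-nucleus cell shares, with cell loss under 80%, at 10 µM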;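 further: anti alpha tubulin signal scored within the nucleus-defined area of each cell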
Hsp70 act – Hsp70 transcriptional activation, primary screen. HeLa Hsp70 promoter luciferase reporter, luminescence; scaled: vehicle 0, proteasome-inhibitor control 100%. activation, % at 10 µM. actives 0.04% (n = 200,000);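 active means activation above the mean across all tested compounds plus 3 SD, cutoff set per campaign, cut at about 5.5% in these data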;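 further: 100% = MG132 at 30 µM as the positive control and 0% = DMSO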
Autophagy HCS – alters autophagy in cells; MEF GFP-LC3 puncta imaging; test concentration mostly 10 µM; actives 0.98% (n = 190,000); calls only at 10 µM (by protocol);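 active means percentage of spot-positive cells more than 3 SD above its plate mean, without a fluorescence outlier flag or 80% toxicity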;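 further: spot-positive cell cutoff set from DMSO-treated cells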
Numbers without * were called inactive; i = inactive; · = no result given; + = active, no number. Rows were chosen to be rich in hits. Some 2.1% of all compounds tested hit in one or more screens of this group.

SMILES | Dynein transport | b-catenin transl | MT stabilize HCS | Hsp70 act | Autophagy HCS
COc1ccc(-c2cc(C(=O)N3CCN(c4ccccc4)CC3)c3ccccc3n2)cc1 | -0.82 | 113* | 17* | 0 | i
Cc1ccc(-c2cccc(CN3CCN(C4CCN(C(C)C)CC4)C(CCO)C3)c2)o1 (stereo not drawn) | 1.9 | 1 | 3 | 0 | i
Cc1ccc(N/C(N)=N/c2nc(CSc3nnc(C)s3)cc(=O)[nH]2)c(C)c1 | 1.6 | 20 | 12* | 0 | i
COC(=O)c1ccccc1NC(=O)CSc1nc(-c2ccco2)cc(C(F)(F)F)n1 | 2.3 | -2 | 14* | 0 | i
O=C(CCNC(=O)Cn1ccc2ccccc2c1=O)NCc1ccc(F)cc1Cl | 1.8 | -1 | 4 | 0 | i
CSc1ccccc1C(=O)N1CCN(c2cccc(Cl)c2)CC1 | -0.55 | 40 | 21* | 0 | i
Cn1cccc1/C=N/NC(=O)c1cc(-c2cccs2)nc2ccccc12 | -0.14 | 17 | 17* | -1 | i
Cc1ccc(S(=O)(=O)Nc2ccc(O)c3ncccc23)cc1 | -0.75 | 58* | 10 | 0 | i
O=C1OCC2=C1C(c1ccc(F)cc1)c1cc3c(cc1N2)OCO3 (stereo not drawn) | 0.43 | 74* | 7 | 0 | i
CCc1sc(NC(=O)c2cc3ccccc3oc2=O)nc1-c1cccs1 | -0.66 | 0 | 5 | 0 | i
Cn1cc(/C=N/NC(=O)c2cccc([N+](=O)[O-])c2)c2ccccc21 | 0.3 | · | 2 | 0 | i
CN(c1ccc(C(=O)Nc2ccc(CC#N)cc2)cc1)S(C)(=O)=O | 0.13 | -1 | 2 | 0 | i
Cc1nn(-c2ccc(F)cc2)c(C)c1NS(=O)(=O)c1ccc2ccccc2c1 | -0.95 | -1 | 26* | 0 | i
Cc1ccc(-c2csc3nc4c5ccccc5c(NCCCN5CCOCC5)nn4c(=O)c23)cc1 | -0.18 | 8 | 4 | 0 | i
O=C(C(=C1NCCN1)n1cncn1)c1ccccc1 | -0.56 | · | 2 | 1 | +
COc1ccc(NC(=O)c2nc[nH]c2C(=O)Nc2ccccc2C)cc1 | 0.077 | 80* | 54* | 0 | i
Cn1c(=O)cc(SCC(=O)Nc2ccccn2)c2ccccc21 | 0.071 | 5 | 3 | 0 | i
Cc1ccc(OCCN2C(=O)C(=O)c3cc(C)ccc32)cc1 | 0.0029 | 0 | 1 | 0 | +
COC(=O)c1sc2ccccc2c1-n1cccc1C(=O)C(=O)Nc1ccc(Cl)cc1 | -0.4 | · | 40* | 0 | i
CCc1ccc(/C=N/NC(=O)c2c[nH]c3ccccc23)s1 | 0.29 | -3 | 2 | 0 | i
C/C(=N\NC(=O)CC1N=C(Cc2ccccc2)NNC1=O)c1ccc(C)cc1 (stereo not drawn) | -0.29 | 0 | 31* | 0 | i
CCc1cccc(CC)c1N(COC)C(=O)Cn1nnc2ccccc21 | 0.19 | -7 | 3 | 0 | i
O=C(c1ccccc1)c1cc([N+](=O)[O-])ccc1N1CCCC1 | -0.41 | 8 | 3 | 0 | i
CCSC1=N/C(=C\C=C2/Oc3ccccc3N2CC)C(=O)S1 | 0.35 | 1 | · | · | ·
Cc1ccc(C2=NN(C(=O)c3cccs3)C(c3ccccc3O)C2)cc1 (stereo not drawn) | -0.88 | 1 | 4 | 0 | +
SMILES | Dynein transport | b-catenin transl | MT stabilize HCS | Hsp70 act | Autophagy HCS
Cc1nn(-c2ccccc2)c(C)c1/C=N/NC(=O)c1cc(-c2ccc(Br)s2)[nH]n1 | 0.052 | 36 | 22 | 0 | i
CCCCSc1nc(SCC(=O)NCc2ccco2)c2c3c(sc2n1)COC(C)(CC)C3 (stereo not drawn) | 0.41 | 3 | 3 | 0 | i
NC(N)=NC1=NC(=O)C(Cc2ccccc2)S1 (stereo not drawn) | 0.16 | 0 | 2 | 0 | i
Cc1ccc(C(=O)OCC(=O)c2c[nH]c3ccccc23)cc1S(=O)(=O)N1CCCCC1 | 0.96 | -5 | 5 | 0 | i
O=[N+]([O-])c1cccc(S(=O)(=O)Nc2ccc(Cc3ccncc3)cc2)c1 | -0.3 | 1 | · | · | ·
C=CCN(C(=O)c1ccccc1)c1ccc(OC)cc1 | 0.51 | 17 | 43* | 0 | i
O=C(Nc1cccc(Cl)c1)c1cc(S(=O)(=O)NCCc2ccc(Cl)cc2)ccc1F | 1.2 | 0 | 1 | 0 | i
CCCCN1/C(=C/c2ccc3ccccc3[n+]2CC)Sc2ccccc21 | 0.13 | 1 | 8 | 0 | +
CC(=O)c1sc2nc(CSc3nnnn3-c3ccccc3)[nH]c(=O)c2c1C | 0.04 | 1 | 2 | 0 | i
NS(=O)(=O)c1ccc(NCc2cc(Cl)ccc2OCc2ccc(F)cc2)cc1 | 0.27 | · | 2 | 0 | i
